≈ marks a conversion by molar mass, not a printed value.
Legend:
[1] = tested on: Mycobacterium tuberculosis; assay: Antimycobacterial activity against Mycobacterium tuberculosis H37Rv by twofold dilution method; format: functional, organism-based
Summary of the method: (§1)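 M. tuberculosis H37Rv (ATCC 27294) grown in BACTEC 12B medium, tested by Microplate Alamar Blue Assay across 10 twofold dilutions from 100 to 0.19 µg/mL. IC90 and IC50 taken from dose–response curve fitting.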

Vero = assay: Cytotoxicity against african green monkey Vero cells after 72 hrs by MTT assay; format: cell-based; settings: Chlorocebus sabaeus
Summary of the method: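 VERO cell cytotoxicity screen: cells exposed to compound for 72 h, viability read by MTT (CellTiter 96 non-radioactive proliferation reagent); EC50 obtained by curve fitting of the dose–response.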

[2] = Solubility in DMSO-d6/D2O solution; format: physicochemical
[3] = Solubility in CD3OD solution; format: physicochemical
[4] = tested on: Mycobacterium tuberculosis; assay: Antimycobacterial activity against Mycobacterium tuberculosis H37Rv at 6.25 ug/mL by twofold dilution method; format: functional
[5] = Chemical stability in DMSO-d6/D2O solution assessed as cyclization after 25 days; format: physicochemical; settings: for Stability: 600 h
[6] = Chemical stability in DMSO-d6 solution assessed as cyclization after 25 days; format: physicochemical; settings: 600 h
[7] = Chemical stability in CD3OD solution assessed as cyclization after 25 days; format: physicochemical; settings: read-out: Activity
[8] = tested on: Mycobacterium tuberculosis; assay: Antimycobacterial activity against Mycobacterium tuberculosis; format: functional, organism-based; summary of the method: as §1

Compound	IC50 [1] [µg/mL]	IC90 [1] [µg/mL]	also measured
COc1ccc(CN(C)c2ncnc(-c3ccco3)c2NC=O)cc1	> 100	> 100	
COc1ccc(CNc2cc(-c3ccco3)nc(Cl)n2)cc1	> 100	> 100	
COc1ccc(CN(C)c2cc(-c3ccco3)nc(Cl)n2)cc1	1.4 (≈ 4.25 µM)	3 (≈ 9.1 µM)	IC50 (Vero): 22 µg/mL (≈ 66.7 µM)
COc1ccc(COc2cc(-c3ccco3)nc(Cl)n2)cc1	> 100	> 100	
COc1ccc(COc2cc(-c3ccco3)ncn2)cc1	> 100	> 100	
COc1ccc(CN(C)c2cc(-c3ccco3)ncn2)cc1	5.5 (≈ 18.6 µM)	7.1 (≈ 24 µM)	solubility [2]: Insoluble; solubility [3]: Insoluble
CNc1c(NCc2ccc(OC)cc2)ncnc1-c1ccco1	9 (≈ 29 µM)	15 (≈ 48.3 µM)	
CCNc1c(NCc2ccc(OC)cc2)ncnc1-c1ccco1	36 (≈ 111 µM)	46 (≈ 142 µM)	
COc1ccc(Cn2cnc(-c3cncnc3-c3ccco3)c2)cc1	62 (≈ 187 µM)	82 (≈ 247 µM)	
COc1ccc(Cn2cncc2-c2cc(-c3ccco3)ncn2)cc1	9.8 (≈ 29.5 µM)	14 (≈ 42.1 µM)	
COc1ccc(CN(C)c2ncnc(-c3ccco3)c2[N+](=O)[O-])cc1	5.7 (≈ 16.7 µM)	13 (≈ 38.2 µM)	
COc1ccc(COc2ncnc(-c3ccco3)c2[N+](=O)[O-])cc1	> 50	> 50	
COc1ccc(CNc2cc(-c3ccco3)ncn2)cc1			inhibition at 6.25 µg/mL [4]: 0%
NCC[C@H](O)C(=O)N[C@@H]1C[C@H](N)[C@@H](O[C@H]2O[C@H](CN)[C@@H](O)[C@H](O)[C@H]2O)[C@H](O)[C@H]1O[C@H]1O[C@H](CO)[C@@H](O)[C@H](N)[C@H]1O.O=S(=O)(O)O	0.07	0.13	
COc1ccc(CNc2nc(F)nc(-c3ccco3)c2NC=O)cc1	< 0.2	< 0.2	IC50 (Vero): > 40 µg/mL; Stability [5]: Stable; Stability [6]: Stable
COc1ccc(CNc2nc(Cl)nc(-c3ccco3)c2NC=O)cc1	< 0.2	0.2 (≈ 0.557 µM)	IC50 (Vero): > 40 µg/mL; Stability [5]: Stable; degraded at 600 h [7]: 12%; Stability [6]: Stable

Compound	IC50 [1] [µg/mL]	IC90 [1] [µg/mL]	also measured
COc1ccc(CNc2nc(C)nc(-c3ccco3)c2NC=O)cc1	< 0.2	0.33 (≈ 0.975 µM)	IC50 (Vero): > 40 µg/mL; degraded at 600 h ([5]; DMSO-d6/D2O solution, read-out: Activity): 40%; degraded at 600 h [7]: 90%; Stability [6]: Stable
COc1ccc(CNc2ncnc(-c3ccco3)c2N)cc1			inhibition at 6.25 µg/mL [4]: 0%
COc1ccc(CNc2ncnc(-c3ccco3)c2NC=O)cc1	0.22 (≈ 0.678 µM)	0.56 (≈ 1.73 µM)	IC50 (Vero): > 40 µg/mL; degraded at 600 h [7]: 90%; Stability [6]: Stable
CCc1nc(NCc2ccc(OC)cc2)c(NC=O)c(-c2ccco2)n1	0.26 (≈ 0.738 µM)	0.53 (≈ 1.5 µM)	IC50 (Vero): > 40 µg/mL; degraded at 600 h [7]: 90%; Stability [6]: Stable
COc1ccc(CN(C=O)c2c(-c3ccco3)nc[nH]c2=O)cc1	68 (≈ 209 µM)	92 (≈ 283 µM)	
COc1ccc(CN(C)c2ncnc(-c3ccco3)c2N)cc1	9.4 (≈ 30.3 µM)	17 (≈ 54.8 µM)	
COc1ccc(CNc2nc(OC)nc(-c3ccco3)c2NC=O)cc1	0.53 (≈ 1.5 µM)	1.5 (≈ 4.23 µM)	IC50 (Vero): > 40 µg/mL; Stability [5]: Stable; degraded at 600 h [7]: 12%; Stability [6]: Stable
COc1ccc(CNc2nc(N(C)C)nc(-c3ccco3)c2NC=O)cc1	11 (≈ 29.9 µM)	26 (≈ 70.8 µM)	Stability [5]: Stable; degraded at 600 h [7]: 12%; Stability [6]: Stable
COc1ccc(CNc2ncnc(-c3ccco3)c2[N+](=O)[O-])cc1	13 (≈ 39.8 µM)	21 (≈ 64.4 µM)	
COc1ccc(COc2ncnc(-c3ccco3)c2N)cc1	> 100	> 100	
COc1ccc(CNc2ncnc(-c3ccco3)c2N(C)C)cc1	17 (≈ 52.4 µM)	> 100	
COc1ccc(CNc2nc([N+](=O)[O-])nc(-c3ccco3)c2NC=O)cc1	0.59 (≈ 1.6 µM)	1.1 (≈ 2.98 µM)	IC50 (Vero): > 40 µg/mL
COc1ccc(COc2ncnc(-c3ccco3)c2NC=O)cc1	> 100	> 100	
COc1ccc(Cn2cnc3c(-c4ccco4)ncnc32)cc1			IC50 [8]: < 0.2 µg/mL
COc1ccc(Cn2cnc3c(-c4ccco4)nc(Cl)nc32)cc1			IC90 [8]: 0.82 µg/mL (≈ 2.41 µM)
